Assay results taken from ChEMBL document CHEMBL4138218, “Potent aromatase inhibitors and molecular mechanism of inhibitory action” (Eur J Med Chem, 2018).

What was measured:
Aromatase = molecular target: T1, Aromatase (Homo sapiens, UniProt P11511); assay: Inhibition of human aromatase using androstenedione as substrate and NADPH preincubated for 24 hrs followed by substrate addition measured after 24 hrs by ELISA
T1 sequence (P11511 whole entry): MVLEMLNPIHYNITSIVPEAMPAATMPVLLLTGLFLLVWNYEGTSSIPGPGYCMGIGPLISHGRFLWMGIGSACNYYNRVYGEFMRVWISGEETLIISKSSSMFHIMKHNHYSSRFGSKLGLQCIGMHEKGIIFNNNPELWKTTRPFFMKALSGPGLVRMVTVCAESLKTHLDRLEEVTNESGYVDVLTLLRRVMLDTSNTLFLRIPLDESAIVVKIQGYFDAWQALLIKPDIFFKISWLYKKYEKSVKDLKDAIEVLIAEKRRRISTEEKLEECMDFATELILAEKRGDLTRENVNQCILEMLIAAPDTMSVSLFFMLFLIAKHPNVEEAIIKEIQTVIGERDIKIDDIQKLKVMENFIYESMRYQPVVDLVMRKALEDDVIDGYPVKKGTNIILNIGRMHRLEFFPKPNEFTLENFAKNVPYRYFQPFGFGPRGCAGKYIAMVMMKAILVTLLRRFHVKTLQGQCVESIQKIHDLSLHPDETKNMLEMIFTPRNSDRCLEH
Procedure, shortened: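 Enzyme was a microsomal pellet from human placenta: tissue homogenized in TES buffer (20 mM TES, 1 mM EDTA, 0.15 M KCl, 0.1 mM PMSF, pH 7.4), spun at 10,000 g for 25 min then 100,000 g for 75 min at 4 °C, resuspended with 0.25 M sucrose, stored at −80 °C. Androstenedione substrate with NADPH; estrone quantified by ELISA against a standard curve. Triplicates, mean IC50.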

MCF7 = assay: Cytotoxicity against human MCF7 cells after 48 hrs by MTT assay; assay type: cell-based; settings: MCF7, 48 h
Procedure, shortened: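 MCF-7 cells in DMEM with 10% FBS and 1% penicillin-streptomycin at 37 °C, 5% CO2. Seeded at 4,000 cells/well and left overnight, then exposed to a range of concentrations for 48 h. Medium replaced with fresh medium containing MTT (5 mg/ml) for 4 h, formazan dissolved in DMSO, absorbance read at 490 nm. IC50 computed from the curves.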

| IC50 (Aromatase) [nM] | SMILES | IC50 (MCF7) [µM] |
| --- | --- | --- |
| 32.3 | Fc1ccc(-c2[nH]c3cc(Cl)ccc3c2Cn2ccnc2)cc1 | 41.5 |
| 261 | Clc1ccc(-c2[nH]c3cc(Cl)ccc3c2Cn2ccnc2)cc1 | > 1000 |
| 82.9 | Fc1ccc2c(Cn3ccnc3)c(-c3ccc(Cl)cc3)[nH]c2c1 | 45 |
| 109 | COc1ccc2c(Cn3ccnc3)c(-c3ccc(F)cc3)[nH]c2c1 | > 1000 |
| 36.1 | COc1ccc(-c2[nH]c3cc(F)ccc3c2Cn2ccnc2)cc1 | > 1000 |
| 277 | COc1ccc(-c2[nH]c3cc(Cl)ccc3c2Cn2ccnc2)cc1 | > 1000 |
| 51.2 | Fc1ccc(-c2[nH]c3cc(F)ccc3c2Cn2ccnc2)cc1 | 83.2 |

The next lines start with the molecule.

| SMILES | IC50 (Aromatase) [nM] | IC50 (MCF7) [µM] |
| --- | --- | --- |
| Clc1ccc(-c2[nH]c3cc4c(cc3c2Cn2cncn2)OCO4)cc1 | 677 | 354 |
| COc1ccc2c(Cn3cncn3)c(-c3ccc(Cl)cc3)[nH]c2c1 | 7770 | 612 |
| COc1ccc2c(Cn3ccnc3)c(-c3ccc(Cl)cc3)[nH]c2c1 | 1060 | > 1000 |
| Fc1ccc(-c2[nH]c3cc4c(cc3c2Cn2cncn2)OCO4)cc1 | 58.3 | 334 |
| Fc1ccc(-c2[nH]c3cc(Cl)ccc3c2Cn2cncn2)cc1 | 96.9 | 625 |
| N#Cc1ccc(C(c2ccc(C#N)cc2)n2cncn2)cc1 [LETROZOLE] |  | 4.73 |
| Clc1ccc(-c2[nH]c3cc(Cl)ccc3c2Cn2cncn2)cc1 | 208 | 382 |
| COc1ccc(-c2[nH]c3cc(Cl)ccc3c2Cn2cncn2)cc1 | 196 | 14.4 |
| Fc1ccc(-c2[nH]c3cc(F)ccc3c2Cn2cncn2)cc1 | 54.4 | > 1000 |
| Clc1ccc(-c2[nH]c3cc4c(cc3c2Cn2ccnc2)OCO4)cc1 | 2640 | > 1000 |
| Fc1ccc(-c2[nH]c3cc4c(cc3c2Cn2ccnc2)OCO4)cc1 | 211 | > 1000 |
| Fc1ccc2c(Cn3cncn3)c(-c3ccc(Cl)cc3)[nH]c2c1 | 217 | > 1000 |
| COc1ccc2c(Cn3cncn3)c(-c3ccc(F)cc3)[nH]c2c1 | 238 | 12.2 |
| COc1ccc(-c2[nH]c3cc(F)ccc3c2Cn2cncn2)cc1 | 14.1 | 325 |
